Measurements of several laboratories.
Protocols differ between the studies behind these lines.
Target: cAMP-dependent protein kinase catalytic subunit PRKX (PRKX, Homo sapiens, UniProt P51817)
Sequence (P51817 1-358, as in one of the studies): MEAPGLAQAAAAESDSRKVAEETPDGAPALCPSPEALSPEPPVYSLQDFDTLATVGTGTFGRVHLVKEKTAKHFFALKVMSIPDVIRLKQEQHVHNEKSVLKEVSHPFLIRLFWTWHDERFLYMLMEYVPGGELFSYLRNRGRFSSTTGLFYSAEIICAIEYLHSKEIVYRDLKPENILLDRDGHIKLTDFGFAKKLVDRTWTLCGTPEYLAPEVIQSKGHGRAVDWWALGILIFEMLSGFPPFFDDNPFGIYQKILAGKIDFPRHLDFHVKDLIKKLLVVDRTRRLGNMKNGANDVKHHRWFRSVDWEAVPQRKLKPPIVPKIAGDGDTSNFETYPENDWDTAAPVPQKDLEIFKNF

Structure (SMILES)	assay	conditions	quantity	result
CCOc1cc(-c2nncn2C)ccc1Nc1ncc2cc(C)nc(NCC(C)(C)C)c2n1	enzyme activity, inhibitor, FRET	1 µM	inhibition	< 15%
CC/C(=N\NC(=O)NCc1cccc(O)c1)c1ccc(O)c(C)c1O	enzyme activity, inhibitor	0.1 µM	inhibition	81.9%
COc1cc2ncnc(Nc3ccc(Oc4ccccc4)c(C)c3C)c2cc1OC	enzyme activity, inhibitor	1 µM	inhibition	-12%
O=C1Nc2ccc(Cl)cc2C1=Cc1cc(Cl)c(O)c(Cl)c1	cell-free assay	0.5 µM	remaining signal	92.1%
C[C@@]1(Cc2ccc(C#N)cc2)C(=O)N(c2cc(Cl)cc(Cl)c2)c2ncc(C(=O)NC3(c4nc(C5CCC5)no4)CC3)n21	cell-free assay, competition with immobilised ligand	1 µM	remaining binding	100%
Cc1ccc(C(=O)NCc2ccsc2)cc1C#Cc1cn(C(C)C)c2ncnc(N)c12	enzyme activity, inhibitor	1 µM	activity vs control	110%
CCCOc1ccc(OC)c(F)c1C(=O)c1ccc(C(=O)N[C@@H]2CNC[C@H]2NC(=O)c2ccc3[nH]ncc3c2)cc1	enzyme activity, inhibitor	50 nM	remaining activity	16%
Nc1ncnc2occ(-c3ccc(NC(=O)Nc4cc(C(F)(F)F)ccc4F)cc3)c12	cell-free assay, inhibitor	20 µM	remaining signal	74%
CC(C)(O)[C@H]1CC[C@H](Nc2ccc3ncc(-c4cccc(C(F)(F)F)c4)n3n2)CC1	enzyme activity, inhibitor	1 µM	remaining activity	103%
Cc1cc(NC(=O)c2cccc3cc(-c4cccc5[nH]nc(N)c45)ccc23)ccc1F	enzyme activity, inhibitor	0.1 µM	activity vs control	101%
CNC(=O)c1ccc(Nc2ncc(C(F)(F)F)c(NCc3nccnc3N(C)S(C)(=O)=O)n2)cc1	cell-free assay, competition with immobilised ligand	0.1 µM	remaining binding	95%
Cn1cnc(Br)c1C1=CN(c2ncnc3[nH]cnc23)CCS1	enzyme activity, inhibitor, radiometric	2 µM	inhibition	92.8%
O=C1NC(=O)c2cc(Nc3ccc(F)cc3)c(Nc3ccc(F)cc3)cc21	cell-free assay	0.5 µM	remaining signal	103%
CN1CC(Oc2cnc(C#N)cc2-c2ccn3nc(NC(=O)C4CC4)cc3c2)C1	enzyme activity, inhibitor	1 µM	inhibition	5%
NS(=O)(=O)c1cc(NC(=O)C2(c3ccccc3Cl)CC2)ccc1Oc1cccc(Cl)c1	cell-free assay, competition with immobilised ligand	1 µM	remaining binding	77%
CCN(CC)CCNC(=O)c1c(C)[nH]c(/C=C2\C(=O)Nc3ccc(F)cc32)c1C	enzyme activity, inhibitor	0.3 µM	inhibition	1%
CN(C(=O)c1ccccc1)c1cc(N(C)c2ccc3c(c2)CCc2ccc(C(=O)NCCN4CCOCC4)cc2C3=O)ccc1F	cell-free assay, competition with immobilised ligand	1 µM	remaining binding	93%
Cc1ccc(Nc2nccc(N(C)c3ccc4c(C)n(C)nc4c3)n2)cc1S(N)(=O)=O	enzyme activity, inhibitor	0.3 µM	inhibition	61%
CO[C@@H](C)c1c(Nc2ccc([C@H](N(C)C(=O)C3CCS(=O)(=O)CC3)C(F)(F)F)cc2)cnc2cc(Cl)nn12	cell-free assay, competition with immobilised ligand	1 µM	remaining binding	88%
CCCS(=O)(=O)Nc1ccc(F)c(C(=O)c2c[nH]c3ncc(-c4ccc(Cl)cc4)cc23)c1F	enzyme activity, inhibitor	1 µM	inhibition	< 10%
O=C1NC(c2ccccn2)Sc2ccccc21 (centres unmarked)	cell-free assay, competition with immobilised ligand	1 µM	remaining binding	100%
CC(C)(C)c1nc(-c2cccc(NS(=O)(=O)c3c(F)cccc3F)c2F)c(-c2ccnc(N)n2)s1	enzyme activity, inhibitor, radiometric	1 µM	remaining activity	77%
Cc1cc(NC(=O)c2cccc(S(F)(F)(F)(F)F)c2)cc(-n2ccn3nc(-c4cccnc4)cc23)c1	cell-free assay, competition with immobilised ligand	1 µM	remaining binding	100%
CNC(=O)c1cc(Oc2ccc(NC(=O)Nc3ccc(Cl)c(C(F)(F)F)c3)cc2)ccn1	enzyme activity, inhibitor	10 µM	inhibition	48%
C[C@H](c1cccc(C#N)c1)n1cc(Cl)cc(C(N)=O)c1=N	cell-free assay, competition with immobilised ligand	1 µM	remaining binding	100%
O=C(Nc1cnn(-c2csc(C(=O)NC3COC3)c2)c1)Nc1c(F)cccc1Cl	enzyme activity, inhibitor	5 µM	remaining activity	91.5%
